The text below walks through data of ChEMBL document CHEMBL2203197, “Design and synthesis of 2-aminothiazole based antimicrobials targeting MRSA” (2012).

Broadly, the MIC is the lowest concentration that inhibits growth of the organism. Low readings indicate a more susceptible organism, high ones a less susceptible organism.

In brackets after ≈: the same amount, converted by molar mass.

What all share (type): functional
The subject of one assay is Escherichia coli. Put plainly: Antibacterial activity against Escherichia coli C600 N/puc19 after 24 hrs by CLSI broth microdilution method. To be noted: C600 N/puc19, 24 h. In a few lines:
(§1)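 Broth microdilution per CLSI in cation-adjusted Mueller–Hinton broth. MIC was taken as the lowest concentration inhibiting visible growth (turbidity).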
Background: Broth dilution looks for growth in wells or tubes with falling amounts of substance.

The test system of assay [1] is Staphylococcus aureus. Put plainly: Antibacterial activity against methicillin-resistant Staphylococcus aureus USA-300 after 24 hrs by CLSI broth microdilution method. To be noted: USA-300, 24 h. In a few lines:
(§2)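 Broth microdilution per CLSI in cation-adjusted Mueller–Hinton broth. Plates were incubated 24 h at 37 °C. MIC was taken as the lowest concentration that inhibited growth, judged by turbidity.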

In assay [2] the test system is Staphylococcus aureus. Put plainly: Antibacterial activity against methicillin-resistant Staphylococcus aureus RN8175 after 24 hrs by CLSI broth microdilution method. To be noted: RN8175, 24 h. The method in brief: as §2
The subject of assay [3] is Staphylococcus aureus. Put plainly: Antibacterial activity against methicillin-resistant Staphylococcus aureus UAMS-1 after 24 hrs by CLSI broth microdilution method. To be noted: UAMS-1, 24 h. The method in brief: as §2
The next assay deals with Acinetobacter baumannii. Put plainly: Antibacterial activity against Acinetobacter baumannii UNMC 8872 after 24 hrs by CLSI broth microdilution method. To be noted: UNMC 8872, 24 h. In a few lines: as §1

On to `Nc1nc2cc(-c3cccc(OC(F)(F)F)c3)ccc2s1`, for which the minimum inhibitory concentration (MIC) with Escherichia coli was more than 256 µg/mL; against Staphylococcus aureus [1], 8 µg/mL (≈ 25.8 µM); with Staphylococcus aureus [2], 8 µg/mL (≈ 25.8 µM).

Consider `CCOC(=O)CCc1ccc(-c2cccc(-c3csc(N)n3)c2)cc1`, for which the MIC is more than 256 µg/mL against Escherichia coli, more than 256 µg/mL in the assay on Staphylococcus aureus [1] and 256 µg/mL (≈ 726 µM) against Staphylococcus aureus [2].

For `O=S(=O)(Nc1nc(-c2ccccc2F)cs1)c1ccccc1`, the MIC was more than 256 µg/mL with Escherichia coli, 128 µg/mL (≈ 383 µM) with Staphylococcus aureus [1] and 32 µg/mL (≈ 95.7 µM) in the assay with Staphylococcus aureus [2].

With `COC(=O)c1cccc(-c2csc(N)n2)c1`, the MIC with Escherichia coli, in the assay on Staphylococcus aureus [1] and against Staphylococcus aureus [2] was more than 256 µg/mL each time.

For the compound `CCOC(=O)c1cccc(-c2ccc3sc(N)nc3c2)c1`, the minimum inhibitory concentration (MIC) in the assay on Staphylococcus aureus [3], in the assay with Escherichia coli, in the assay on Staphylococcus aureus [1] and against Staphylococcus aureus [2] was more than 256 µg/mL in each case.

Turning to `Nc1nc(-c2cccc(-c3cccc(OC(F)(F)F)c3)c2)cs1`, the MIC against Escherichia coli was more than 256 µg/mL; with Staphylococcus aureus [1], 8 µg/mL (≈ 23.8 µM); against Staphylococcus aureus [2], 4 µg/mL (≈ 11.9 µM).

`Nc1nc(-c2ccc(-c3cccc(OC(F)(F)F)c3)cc2)cs1`: the minimal inhibitory concentration (MIC) against Escherichia coli was more than 256 µg/mL; against Staphylococcus aureus [1], more than 256 µg/mL; with Staphylococcus aureus [2], 2 µg/mL (≈ 5.95 µM).

Regarding `CCOC(=O)c1cccc(-c2ccccc2-c2csc(N)n2)c1`, the minimum inhibitory concentration (MIC) against Escherichia coli is more than 256 µg/mL; against Acinetobacter baumannii, more than 256 µg/mL; in the assay with Staphylococcus aureus [1], 256 µg/mL (≈ 789 µM); against Staphylococcus aureus [2], 32 µg/mL (≈ 98.6 µM).

Take `COC(=O)c1ccccc1-c1cccc(-c2csc(N)n2)c1`: the MIC against Staphylococcus aureus [3], against Escherichia coli, against Staphylococcus aureus [1] and in the assay on Staphylococcus aureus [2] was more than 256 µg/mL each time.

Regarding `Nc1nc(-c2cc3ccccc3o2)cs1`, the MIC in the assay on Staphylococcus aureus [3] was 256 µg/mL (≈ 1180 µM); with Escherichia coli, more than 256 µg/mL; with Staphylococcus aureus [1], more than 256 µg/mL; against Staphylococcus aureus [2] it was more than 256 µg/mL.

Consider `Nc1nc(-c2ccc(OC(F)(F)F)cc2)cs1`, for which the results for the MIC with Escherichia coli, with Staphylococcus aureus [1] and against Staphylococcus aureus [2] were more than 256 µg/mL, 64 µg/mL (≈ 246 µM) and 64 µg/mL (≈ 246 µM), respectively.

With `Fc1cccc(Nc2nc(-c3ccc(N4CCOCC4)cc3)cs2)c1`, the minimum inhibitory concentration (MIC) against Staphylococcus aureus [3] is 256 µg/mL (≈ 720 µM); with Escherichia coli, more than 256 µg/mL; in the assay with Staphylococcus aureus [1] it was more than 256 µg/mL; in the assay on Staphylococcus aureus [2] it was more than 256 µg/mL.

Take `Nc1nc(-c2cccc(-c3cccc(C(=O)O)c3)c2)cs1`: the MIC against Escherichia coli, in the assay on Acinetobacter baumannii, in the assay on Staphylococcus aureus [1] and with Staphylococcus aureus [2] was more than 256 µg/mL throughout.

For the compound `Nc1nc(-c2ccc(N3CCOCC3)cc2)cs1`, the MIC is 128 µg/mL (≈ 490 µM) against Staphylococcus aureus [3], more than 256 µg/mL in the assay with Escherichia coli, more than 256 µg/mL with Staphylococcus aureus [1] and 256 µg/mL (≈ 980 µM) in the assay on Staphylococcus aureus [2].

As to `Fc1cccc(Nc2nc(-c3cccc(Br)c3)cs2)c1`, the MIC is 2 µg/mL (≈ 5.73 µM) in the assay on Staphylococcus aureus [3], more than 256 µg/mL in the assay with Escherichia coli, 4 µg/mL (≈ 11.5 µM) against Staphylococcus aureus [1] and 4 µg/mL (≈ 11.5 µM) with Staphylococcus aureus [2].

On to `Nc1nc(-c2cccc(-c3ccc(C(=O)O)cc3)c2)cs1`, for which the MIC in the assay on Escherichia coli, in the assay on Acinetobacter baumannii, against Staphylococcus aureus [1] and with Staphylococcus aureus [2] was more than 256 µg/mL throughout.

As for `Fc1cccc(Nc2nc(-c3ccc(N4CCCC4)cc3)cs2)c1`, the MIC against Staphylococcus aureus [3] is 2 µg/mL (≈ 5.89 µM); in the assay with Escherichia coli it was more than 256 µg/mL; against Staphylococcus aureus [1] it was more than 256 µg/mL; against Staphylococcus aureus [2], more than 256 µg/mL.

Take `COc1ccc(-c2csc(N)n2)cc1`: the minimum inhibitory concentration (MIC) against Escherichia coli, in the assay on Staphylococcus aureus [1] and against Staphylococcus aureus [2] was more than 256 µg/mL in each case.

With `O=S(=O)(Nc1nc2c(s1)CCCC2)c1cccc(C(F)(F)F)c1`, the MIC in the assay on Staphylococcus aureus [3], against Escherichia coli, in the assay with Staphylococcus aureus [1] and with Staphylococcus aureus [2] was more than 256 µg/mL in each case.

Regarding `CCOC(=O)COc1cccc(-c2cccc(-c3csc(N)n3)c2)c1`, the MIC with Escherichia coli, against Staphylococcus aureus [1] and against Staphylococcus aureus [2] was more than 256 µg/mL throughout.

As to `CCOC(=O)c1cccc(-c2cccc(-c3csc(N)n3)c2)c1`, the MIC with Escherichia coli, against Acinetobacter baumannii, with Staphylococcus aureus [1] and in the assay with Staphylococcus aureus [2] was more than 256 µg/mL throughout.

For `O=S(=O)(Nc1nc(-c2ccccc2Br)cs1)c1ccccc1`, the MIC was more than 256 µg/mL in the assay with Escherichia coli, 128 µg/mL (≈ 324 µM) against Staphylococcus aureus [1] and 32 µg/mL (≈ 81 µM) in the assay with Staphylococcus aureus [2].

Consider `CCOC(=O)COc1ccc(-c2cccc(-c3csc(N)n3)c2)cc1`, for which the values for the minimal inhibitory concentration (MIC) in the assay on Escherichia coli, in the assay with Staphylococcus aureus [1] and in the assay with Staphylococcus aureus [2] were more than 256 µg/mL, more than 256 µg/mL and 256 µg/mL (≈ 722 µM), respectively.

For `COC(=O)c1ccc(-c2csc(N)n2)cc1`, the figures for the minimum inhibitory concentration (MIC) against Escherichia coli, against Staphylococcus aureus [1] and with Staphylococcus aureus [2] were more than 256 µg/mL, more than 256 µg/mL and 128 µg/mL (≈ 546 µM), respectively.

As to `Nc1nc2ccc(-c3cccc(OC(F)(F)F)c3)cc2s1`, the MIC against Escherichia coli was more than 256 µg/mL; with Staphylococcus aureus [1] it was 16 µg/mL (≈ 51.6 µM); in the assay on Staphylococcus aureus [2], 8 µg/mL (≈ 25.8 µM).

As for `O=S(=O)(Nc1nc(-c2ccc(Br)cc2)cs1)c1ccccc1`, the minimum inhibitory concentration (MIC) against Escherichia coli was more than 256 µg/mL; against Acinetobacter baumannii, more than 256 µg/mL; with Staphylococcus aureus [1], 64 µg/mL (≈ 162 µM); with Staphylococcus aureus [2], 16 µg/mL (≈ 40.5 µM).

For the compound `O=S(=O)(Nc1nc(C23CC4CC(CC(C4)C2)C3)cs1)c1cccc(C(F)(F)F)c1`, the MIC against Staphylococcus aureus [3] is 128 µg/mL (≈ 289 µM); against Escherichia coli it was more than 256 µg/mL; in the assay on Staphylococcus aureus [1], more than 256 µg/mL; in the assay with Staphylococcus aureus [2], more than 256 µg/mL.

For the compound `CC(=O)OCC1=C(C(=O)O)N2C(=O)[C@@H](NC(=O)c3cccc(-c4csc(N)n4)c3)C2SC1` (stereo not given in full), the MIC was 256 µg/mL (≈ 539 µM) in the assay with Staphylococcus aureus [3], more than 256 µg/mL against Escherichia coli, 256 µg/mL (≈ 539 µM) in the assay on Staphylococcus aureus [1] and 16 µg/mL (≈ 33.7 µM) against Staphylococcus aureus [2].

In the case of `Nc1nc(-c2ccc(N3CCCC3)cc2)cs1`, the MIC against Staphylococcus aureus [3] was 256 µg/mL (≈ 1040 µM); with Escherichia coli, more than 256 µg/mL; against Staphylococcus aureus [1] it was more than 256 µg/mL; in the assay with Staphylococcus aureus [2] it was more than 256 µg/mL.

`CO/N=C(\C(=O)N[C@@H]1C(=O)N2C(C(=O)O)=C(CSc3nc(=O)c(O)nn3C)CS[C@H]12)c1csc(N)n1` [CEFTRIAXONE]: the MIC was 8 µg/mL (≈ 14.4 µM) against Staphylococcus aureus [3]; 2 µg/mL (≈ 3.61 µM) in the assay on Escherichia coli; 8 µg/mL (≈ 14.4 µM) in the assay on Acinetobacter baumannii; 128 µg/mL (≈ 231 µM) against Staphylococcus aureus [1]; 16 µg/mL (≈ 28.9 µM) in the assay with Staphylococcus aureus [2].

With `Nc1nc(-c2ccc3ccccc3c2)cs1`, the MIC is 256 µg/mL (≈ 1130 µM) against Staphylococcus aureus [3], more than 256 µg/mL against Escherichia coli, more than 256 µg/mL in the assay on Staphylococcus aureus [1] and more than 256 µg/mL against Staphylococcus aureus [2].

In the case of `Nc1nc(-c2ccccc2-c2cccc(OC(F)(F)F)c2)cs1`, the figures for the MIC against Escherichia coli, against Staphylococcus aureus [1] and against Staphylococcus aureus [2] were more than 256 µg/mL, 16 µg/mL (≈ 47.6 µM) and 16 µg/mL (≈ 47.6 µM), respectively.
